The values that follow come from ChEMBL document CHEMBL1141628 (J Med Chem, 2008).

≈ marks a conversion by molar mass, not a printed value.

The target of one data set is Cytochrome P450 2C19 (Homo sapiens, UniProt P33261). As to the kind of experiment: Inhibition of human CYP2C19. The class given is ADME.
The target in another data set is Cytochrome P450 2C9 (Homo sapiens, UniProt P11712). Nature of the data set: Inhibition of human CYP2C9. The format is ADME.
For data set [1], the target named is T1, Cytochrome P450 3A4 (Homo sapiens, UniProt P08684). As to the kind of experiment: Inhibition of human CYP3A4 using 7-benzyloxyresorufin. The class given is ADME.
Data set [2] is described as follows: AUC (0 to 4 hrs) in mouse at 200 mg/kg, po. Conditions: plasma. The format is ADME, organism-based. Further details: time < 4 hr, dose 200 mg/kg, route oral. The method, boiled down:
(§1)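 Oral dosing to female mice, three per dose group, at 50 and 200 mg/kg in PEG400/water (70:30). Plasma levels of the parent drug were measured at 0.5, 1 and 4 h.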

Data set [3] concerns the target T1, Cytochrome P450 3A4. As to the kind of experiment: Inhibition of human CYP3A4 using 7-benzyl-trifluoromethyl coumarin. The format is ADME.
For another data set, the system named is Mus musculus. As to the kind of experiment: Ratio of AUC (0 to 4 hrs) in mouse plasma at 200 mg/kg, po to AUC (0 to 4 hrs) in mouse plasma at 50 mg/kg, po. The class given is ADME, organism-based. The settings on record: in vivo. The method, boiled down: as §1
The nature of data set [4]: Cmax in mouse at 50 mg/kg, po. The format is ADME, organism-based. The arrangement: dose 50 mg/kg, route oral. The settings on record: in vivo. The procedure, abridged: as §1
A short description of data set [5]: Cmax in mouse at 200 mg/kg, po. The format is ADME, organism-based. The arrangement: dose 200 mg/kg, route oral. Conditions: in vivo. The method, boiled down: as §1
Data set [6] is described as follows: AUC (0 to 4 hrs) in mouse at 50 mg/kg, po. The class given is ADME, organism-based. Further details: time < 4 hr, dose 50 mg/kg, route oral. The settings on record: plasma. The method, boiled down:
as §1

In a further data set the target is Cytochrome P450 2D6 (Homo sapiens, UniProt P10635). As to the kind of experiment: Inhibition of human CYP2D6. The format is ADME.
Another data set has as its target T2, Cytochrome P450 1A2 (Homo sapiens, UniProt P05177).
T2 sequence (P05177 whole entry): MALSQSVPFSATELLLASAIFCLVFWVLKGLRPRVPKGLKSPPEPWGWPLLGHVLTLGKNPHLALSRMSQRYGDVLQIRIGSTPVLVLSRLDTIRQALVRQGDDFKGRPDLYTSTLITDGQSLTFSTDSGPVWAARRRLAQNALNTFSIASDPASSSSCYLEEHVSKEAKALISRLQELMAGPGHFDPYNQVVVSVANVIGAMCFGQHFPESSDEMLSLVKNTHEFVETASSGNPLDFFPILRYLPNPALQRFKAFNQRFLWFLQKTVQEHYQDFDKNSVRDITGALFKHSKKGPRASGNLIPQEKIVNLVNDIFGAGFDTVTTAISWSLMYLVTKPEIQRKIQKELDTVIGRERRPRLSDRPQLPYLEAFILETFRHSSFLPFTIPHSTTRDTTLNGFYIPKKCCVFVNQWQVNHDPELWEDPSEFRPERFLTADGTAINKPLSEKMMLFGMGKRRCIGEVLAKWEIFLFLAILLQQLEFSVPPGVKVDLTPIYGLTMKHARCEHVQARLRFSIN
Nature of the data set: Inhibition of human CYP1A2. The format is ADME.

The nature of data set [7]: Aqueous solubility at pH 6.5. The format is physicochemical.
In data set [8] the test system is L2987. Nature of the data set: Antitumor activity against human L2987 cells xenografted athymic mouse at 107 mg/kg/day, po after 14 days. The class given is functional. The settings on record: L2987, 336 h, read-out: TGI. The method, boiled down:
(§2)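 L2987 non-small cell lung tumors were grown as xenografts in athymic mice. Once tumors were established at 80–100 mm³, animals were dosed orally once daily for 14 consecutive days. Tumor growth was followed through dosing, and activity was expressed as percent tumor growth inhibition (%TGI).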
A general note: Xenograft models place foreign cells or tissue in a host animal.

Data set [9] is described as follows: Aqueous solubility at pH 5.8. The format is physicochemical.
Data set [10] concerns L2987. As to the kind of experiment: Antitumor activity against human L2987 cells xenografted athymic mouse at 80 mg/kg/day, po after 14 days. The format is functional. The settings on record: L2987, 336 h, read-out: TGI. The procedure, abridged:
as §2

Data set [11] has as its system L2987. As to the kind of experiment: Antitumor activity against human L2987 cells xenografted po dosed athymic mouse after 14 days. The format is functional, organism-based. The procedure, abridged: as §2

Chain of Cytochrome P450 2C19 (P33261 whole entry): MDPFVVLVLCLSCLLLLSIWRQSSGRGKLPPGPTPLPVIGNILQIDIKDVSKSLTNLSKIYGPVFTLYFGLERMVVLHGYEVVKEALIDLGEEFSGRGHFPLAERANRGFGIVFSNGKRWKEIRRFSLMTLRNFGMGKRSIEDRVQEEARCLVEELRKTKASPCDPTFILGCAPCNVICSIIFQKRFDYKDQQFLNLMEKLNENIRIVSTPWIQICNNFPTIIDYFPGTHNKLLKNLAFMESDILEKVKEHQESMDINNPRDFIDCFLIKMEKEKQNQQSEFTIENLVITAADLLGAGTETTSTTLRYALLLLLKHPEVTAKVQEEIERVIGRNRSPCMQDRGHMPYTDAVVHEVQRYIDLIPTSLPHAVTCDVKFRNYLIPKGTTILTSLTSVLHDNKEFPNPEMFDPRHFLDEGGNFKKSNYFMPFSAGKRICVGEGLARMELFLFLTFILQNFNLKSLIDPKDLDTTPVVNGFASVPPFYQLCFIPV
T1 sequence (P08684 whole entry): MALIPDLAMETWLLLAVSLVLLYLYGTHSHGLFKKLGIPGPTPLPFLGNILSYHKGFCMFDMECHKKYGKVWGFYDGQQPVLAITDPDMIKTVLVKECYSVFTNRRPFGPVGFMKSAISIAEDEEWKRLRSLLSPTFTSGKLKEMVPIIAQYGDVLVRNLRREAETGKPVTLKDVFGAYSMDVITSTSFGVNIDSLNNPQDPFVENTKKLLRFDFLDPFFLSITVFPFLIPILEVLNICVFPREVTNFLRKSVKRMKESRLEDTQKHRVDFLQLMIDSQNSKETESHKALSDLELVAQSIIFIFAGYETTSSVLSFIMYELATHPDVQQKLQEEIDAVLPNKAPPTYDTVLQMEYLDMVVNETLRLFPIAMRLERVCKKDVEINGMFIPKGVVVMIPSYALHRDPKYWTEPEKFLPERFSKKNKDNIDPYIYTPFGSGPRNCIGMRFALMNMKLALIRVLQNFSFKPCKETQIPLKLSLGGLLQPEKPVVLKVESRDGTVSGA
Chain of Cytochrome P450 2C9 (P11712 whole entry): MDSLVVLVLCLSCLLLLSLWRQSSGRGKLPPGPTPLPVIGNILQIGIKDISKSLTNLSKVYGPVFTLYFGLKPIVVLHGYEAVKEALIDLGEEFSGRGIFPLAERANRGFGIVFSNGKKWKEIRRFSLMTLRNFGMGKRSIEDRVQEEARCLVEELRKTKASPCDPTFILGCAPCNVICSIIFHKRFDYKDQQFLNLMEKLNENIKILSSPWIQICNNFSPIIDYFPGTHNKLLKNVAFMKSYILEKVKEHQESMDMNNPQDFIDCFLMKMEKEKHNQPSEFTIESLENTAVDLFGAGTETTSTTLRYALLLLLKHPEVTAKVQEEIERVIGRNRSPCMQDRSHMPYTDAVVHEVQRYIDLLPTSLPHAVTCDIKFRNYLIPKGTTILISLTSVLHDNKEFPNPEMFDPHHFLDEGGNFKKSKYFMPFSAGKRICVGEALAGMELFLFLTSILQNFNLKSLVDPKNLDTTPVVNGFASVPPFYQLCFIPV
Chain of Cytochrome P450 2D6 (P10635 whole entry): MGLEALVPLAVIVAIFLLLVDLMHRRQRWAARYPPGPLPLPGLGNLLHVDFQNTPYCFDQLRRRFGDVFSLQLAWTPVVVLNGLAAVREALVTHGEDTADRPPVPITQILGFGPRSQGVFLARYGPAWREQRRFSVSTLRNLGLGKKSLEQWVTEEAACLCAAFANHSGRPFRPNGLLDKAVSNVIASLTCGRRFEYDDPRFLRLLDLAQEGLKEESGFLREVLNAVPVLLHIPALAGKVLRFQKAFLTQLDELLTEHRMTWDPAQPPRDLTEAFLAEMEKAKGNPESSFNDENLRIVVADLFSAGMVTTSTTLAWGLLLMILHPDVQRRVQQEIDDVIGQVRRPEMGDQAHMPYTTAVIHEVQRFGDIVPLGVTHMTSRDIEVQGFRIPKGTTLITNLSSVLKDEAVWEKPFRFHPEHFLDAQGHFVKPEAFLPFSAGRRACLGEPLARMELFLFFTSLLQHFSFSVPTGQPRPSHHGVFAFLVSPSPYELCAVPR

Broadly, the IC50 is the concentration that inhibits the measured activity by half. Higher therefore signals weaker potency. As a reminder, the AUC(0-t) is the area under the concentration-time curve up to a stated or last time point. A word on the Cmax: it is the highest concentration seen after dosing. Turning to `Cc1cc2c(F)c(Oc3ncnn4cc(OC[C@@H](C)OC(=O)C(N)CC(C)C)c(C)c34)ccc2[nH]1` (single isomer, unassigned), the half-maximal inhibitory concentration (IC50) against Cytochrome P450 2C19 stood at 1.8 µM; on Cytochrome P450 2C9 it was 2.7 µM; against Cytochrome P450 3A4 [1], 0.37 µM; against Cytochrome P450 3A4 [3] it was 0.095 µM; at Cytochrome P450 2D6, 24 µM; against Cytochrome P450 1A2 it was 34 µM. Further, the AUC(0-t) at 4 h came out at 451 µM·h in data set [2] and 113 µM·h in [6]. The Ratio with Mus musculus is on record as 4. Further, the Cmax in [4] was found to be 31 µM; in data set [5], 152 µM.
Usually solubility stands for the concentration that dissolves in the medium under given conditions. For the molecule `Cc1cc2c(F)c(Oc3ncnn4cc(OC[C@@H](C)O)c(C)c34)ccc2[nH]1` [BRIVANIB], the half-maximal inhibitory concentration (IC50) on Cytochrome P450 2C19, against Cytochrome P450 2C9, on Cytochrome P450 2D6 and at Cytochrome P450 1A2 was > 40 µM in each case. Besides, the results for the area under the curve AUC(0-t) at 4 h in [2] and in data set [6] were 52 µM·h and 45 µM·h, respectively. Also, the maximum concentration (Cmax) in data set [4] was 12 µM; in [5], 14 µM. The solubility in data set [7] is < 0.001 mg/mL.
For `Cc1cc2c(F)c(Oc3ncnn4cc(OC[C@@H](C)OC(=O)C(C)N)c(C)c34)ccc2[nH]1` (single isomer, unassigned; 8), the half-inhibitory concentration (IC50) is 2.1 µM at Cytochrome P450 2C19, 9.7 µM against Cytochrome P450 2C9, 24 µM at Cytochrome P450 2D6 and > 40 µM against Cytochrome P450 1A2. Further, the inhibition in vivo at 107 mg/kg/day in the data set with L2987 [8] stood at 97%. The concentration in solution in data set [9] (solubility) was 73 mg/mL (≈ 165 mM). Moreover, the AUC(0-t) at 4 h in [2] was 276 µM·h; in data set [6], 69 µM·h. In the data set with L2987 [10], the inhibition in vivo at 80 mg/kg/day came out at 85%. Also, the results for the highest concentration (Cmax) in data set [4] and in data set [5] were 21 µM and 78 µM, respectively. Moreover, in the data set with L2987 [11], the Activity result is “Dose-dependent effect”.
As to `Cc1cc2c(F)c(Oc3ncnn4cc(OC[C@@H](C)OC(=O)C(C)(C)N)c(C)c34)ccc2[nH]1`, the exposure AUC(0-t) at 4 h is 213 µM·h in data set [2] and 46 µM·h in data set [6]. Besides, the Ratio in the data set with Mus musculus came to 4.6. Further, the highest concentration (Cmax) was determined as 15 µM in [4] and 66 µM in data set [5].
`Cc1cc2c(F)c(Oc3ncnn4cc(OC[C@@H](C)OC(=O)CN)c(C)c34)ccc2[nH]1`: the concentration for half-maximal inhibition (IC50) against Cytochrome P450 2C19 is 0.16 µM; on Cytochrome P450 2C9, 0.063 µM; against Cytochrome P450 3A4 [1], 0.31 µM; on Cytochrome P450 3A4 [3], 0.16 µM; at Cytochrome P450 2D6, 12 µM; on Cytochrome P450 1A2, 3.7 µM. Further, the AUC(0-t) at 4 h in data set [2] was determined as 303 µM·h; in data set [6], 69 µM·h. Moreover, the Ratio in the data set on Mus musculus came out at 4.4. In addition, the highest concentration (Cmax) in data set [4] was 21 µM; in data set [5], 126 µM.
